Screening data as filed in PubChem BioAssay.
ROMK primary = human ROMK K+ channel modulation, primary screen; Tet-inducible ROMK, thallium flux fluorescence; actives lie on both sides; P48048; 130,000 compounds, 2% hits; AID 1918; B-score at 10 µM;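 active means signal ratio slope over the read window, or its plate-corrected B-score, at least 3 SD from the plate mean, either direction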;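 further: B-score of the F/F0 ratio slope over 7 to 12 s after thallium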
Target sequence (P48048 whole entry, looked up): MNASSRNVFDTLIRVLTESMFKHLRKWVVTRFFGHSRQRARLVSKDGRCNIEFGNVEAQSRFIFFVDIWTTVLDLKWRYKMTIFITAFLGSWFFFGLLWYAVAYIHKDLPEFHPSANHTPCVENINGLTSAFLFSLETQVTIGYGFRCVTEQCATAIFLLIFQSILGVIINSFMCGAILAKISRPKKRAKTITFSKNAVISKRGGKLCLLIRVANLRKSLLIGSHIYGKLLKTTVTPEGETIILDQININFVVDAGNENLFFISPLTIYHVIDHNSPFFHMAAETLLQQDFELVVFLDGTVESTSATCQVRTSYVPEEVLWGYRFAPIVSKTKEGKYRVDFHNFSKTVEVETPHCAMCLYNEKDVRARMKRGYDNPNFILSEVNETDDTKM
PKD1 inh = blocks activity of human protein kinase D1. Q15139. inhibition, % (concentration not given with the values). PKD1 kinase fluorescence polarization assay. 200,000 compounds, 0.056% hits; in the data active means inhibition above about 50%
Rad51 HR inh = Rad51 (human) homologous recombination inhibition; Q06609; hRad51 DNA strand exchange, fluorescence dequenching; inhibition, % at 10 µM; 200,000 compounds, 0.085% hits; AID 1385;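 active means inhibition above 40% at the single screening dose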
Target sequence (Q06609 whole entry, looked up): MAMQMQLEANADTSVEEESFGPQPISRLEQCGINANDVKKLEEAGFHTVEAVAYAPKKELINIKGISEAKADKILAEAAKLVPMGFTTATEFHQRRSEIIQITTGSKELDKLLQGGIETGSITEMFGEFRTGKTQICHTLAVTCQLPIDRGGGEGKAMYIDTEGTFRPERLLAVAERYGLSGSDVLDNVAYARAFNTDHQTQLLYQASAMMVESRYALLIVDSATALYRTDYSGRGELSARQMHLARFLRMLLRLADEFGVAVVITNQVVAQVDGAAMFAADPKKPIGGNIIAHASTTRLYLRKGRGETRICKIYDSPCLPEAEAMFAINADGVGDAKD
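System: human Rad51 nucleoprotein filaments preassembled on unlabelled ssDNA. Reagent: labelled 47-mer dsDNA for strand exchange. Schedule: 30-min compound preincubation and 15-min exchange, both room temperature. Measured by: FRET fluorescence dequenching, excitation 485 nm, emission 520 nm. Read-out: Fluorescence-based percent inhibition, control- and blank-normalised. Benchmarks: plate controls and plate blanks.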
Cl transport mod = KCC2 (human) Cl- transport modulation; 190,000 compounds, 2.2% hits; Q9H2X9; B-score of Tl+ flux slope (higher = more flux/activation; lower = inhibition) at 10 µM; KCC2 cells, thallium flux FluoZin-2 fluorescence;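 active means thallium flux slope and its plate-corrected score both differing from the plate sample mean at a set confidence after two filtering rounds, in either direction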;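 further: slope of fluorescence scaled to starting intensity during 10 to 20 s after thallium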
KCC2 sec1 = KCC2 (human) modulation, secondary assay; shares compounds with Cl transport mod; HEK293-KCC2, thallium flux, FluoZin2 fluorescence; active compounds read high; normalised thallium flux (F/F0 slope) at 10 µM; 3,700 compounds, 15% hits; AID 1713;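 active means thallium flux slope above the same plate's solvent-only control mean plus 3 SD; inconclusive means the two replicate wells disagree; inactive means no significant difference from solvent-only control wells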
KCC2 bumet counter = bumetanide-insensitive thallium flux in KCC2 cells with ouabain, counter-screen; shares compounds with Cl transport mod; HEK293-KCC2 + bumetanide/ouabain, thallium flux FluoZin2; active compounds read high; normalized thallium flux at 10 µM; 3,700 compounds, 49% hits;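 active means thallium entry rate above the same plate's blocked-transporter control wells by more than 3 SD; inconclusive means the two repeat wells disagree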;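 further: raw slope of fluorescence over initial fluorescence between 10 and 20 s after thallium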
KCC2 secondary2 = confirmation of human KCC2 transport modulators; shares compounds with Cl transport mod; HEK293-KCC2, thallium flux FluoZin2 fluorescence; actives lie on both sides; F/F0 rise rate, 10–20 s post-thallium; normalized thallium flux at 10 µM; 3,700 compounds, 23% hits;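 active means thallium flux slope more than 3 SD above or below the plate's solvent-only control mean, mostly below; inconclusive means the two repeat wells disagreed; inactive means no significant shift from solvent-only controls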
HEK293 Tl flux = acts in parental HEK cells, KCC2 counter-screen; shares compounds with Cl transport mod; HEK293 parental cells, thallium flux FluoZin2, ouabain; baseline-ratio fluorescence slope, 10–20 s after thallium; thallium flux rate (normalised fluorescence) at 10 µM; 3,700 compounds, 46% hits; AID 1716;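 active means thallium flux rate significantly above the same plate's solvent-only control wells, beyond their mean plus 3 SD; inconclusive means the two replicate wells gave conflicting results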
KCC2 retest ouab = KCC2 (human) modulation, ouabain retest; shares compounds with Cl transport mod; HEK293-KCC2, thallium flux FluoZin2 fluorescence; bidirectional: low = inhibitor, high = activator; 3,700 compounds, 48% hits; AID 1717; raw Tl+ flux slope (below DMSO = inhibition, above = activation) at 10 µM;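 active means thallium flux slope beyond 3 SD from same-plate DMSO control mean in most replicates, usually higher, sometimes lower; inconclusive means repeat tests gave conflicting results; inactive means no significant difference from controls in most replicates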;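 further: slope of initial-normalized fluorescence between seconds 10 and 20 after thallium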
HEK293 Tl flux2 = parental HEK flux effect, counter-screen 2 | 3,700 compounds, 33% hits | thallium flux slope at 10 µM | HEK293 parental, thallium flux FluoZin-2 fluorescence slope | shares compounds with Cl transport mod | AID 1718;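 active means thallium flux slope above the same plate's solvent-control mean plus 3 SD in both duplicate wells; inconclusive means duplicate wells that disagreed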;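 further: run without ouabain in cells lacking the KCC2 cotransporter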
A number is an active result; i = inactive; ? = inconclusive; nt = not tested or not shown. Compounds with a hit are over-represented: about 3% of the library has one in this group of screens.

SMILES	ROMK primary	PKD1 inh	Rad51 HR inh	Cl transport mod	KCC2 sec1	KCC2 bumet counter	KCC2 secondary2	HEK293 Tl flux	KCC2 retest ouab	HEK293 Tl flux2
CN1CCN(C(=S)NC(=O)c2ccc(Br)cc2)CC1	nt	nt	nt	12	?	0.016	i	0.012	0.026	i
CC1(C)Oc2ccc3ccc(=O)oc3c2/C(=C/NC2CCCCC2)C1=O	nt	i	i	i	nt	nt	nt	nt	nt	nt
CC(C)N(C(=O)CSc1nnc(-c2ccc3c(c2)OCO3)n1C)C(C)C	nt	i	i	i	nt	nt	nt	nt	nt	nt
N#Cc1c(-c2ccccc2Cl)cc(-c2ccccc2)[nH]c1=S	i	i	i	17	0.015	0.028	i	0.022	0.035	0.013
Cc1cccc2sc(NNC(=O)C3COc4ccccc4O3)nc12 (stereo not given)	i	i	i	10	i	0.043	i	0.017	0.035	0.015
O=C(NC(=S)Nc1ccc(CN2CCCCC2)cc1)c1cc2ccccc2o1	i	nt	i	13.4	i	0.017	0.0503	0.0309	0.0333	0.0324
Cn1c(-c2c(N)n(CCCc3ccccc3)c3nc4ccccc4nc23)nc2ccccc21	nt	i	i	i	nt	nt	nt	nt	nt	nt
CCS(=O)(=O)n1nc(-c2ccccc2)nc1SC	nt	i	i	i	nt	nt	nt	nt	nt	nt
COc1ccc(C(=O)Nc2cccc(/C=C(\CCC(=O)O)c3nc4ccccc4s3)c2)cc1	nt	nt	i	-3.8	i	?	0.0241	i	0.0131	?
O=C1NC(=S)N(c2cccc(Cl)c2)C12CCCCC2	i	i	i	4.6	i	0.011	i	0.013	i	0.012
CN1c2ccccc2Oc2nnc(N3CCN(Cc4ccccc4)CC3)cc21	i	i	i	-4	i	?	0.0212	i	?	i
O=C(Nc1nc(-c2ccccc2)cs1)c1ccccc1NS(=O)(=O)c1ccc(F)cc1	i	i	nt	-6.49	i	?	0.0173	?	0.00963	i
O=Cc1cccn1Cc1ccccc1[N+](=O)[O-]	nt	i	i	i	nt	nt	nt	nt	nt	nt
O=C(O)C/C(=C\c1cccc(NC(=O)c2ccccc2Cl)c1)c1nc2ccccc2s1	nt	nt	i	-4.09	i	i	0.0219	?	0.0103	i
C/C(=N\NC(=S)Nc1c(C)cccc1C)c1cc2ccccc2o1	i	i	nt	8.64	i	0.0115	i	0.0173	?	0.0129
CC(=O)c1cnc(Nc2cccc(C)c2)s1	i	i	i	i	nt	nt	nt	nt	nt	nt
CCCn1nc([N+](=O)[O-])c(C(C#N)c2nc3ccccc3s2)c(Cl)c1=O (stereo not given)	i	i	i	-6.1	i	0.0059	?	0.0058	0.011	0.0081
CCCCC(=O)Nc1ccc(C(=O)NNC(=S)NC(=O)c2ccco2)cc1	i	i	i	7.16	i	0.0308	i	?	0.0302	?
Cc1ccc(OCC(=O)NCC(=O)n2nc(C)cc2C)cc1	i	i	nt	i	i	i	0.0282	i	i	i
Cc1cnc(NC(=O)COc2cccc3c2OC(C)(C)C3)s1	nt	i	i	nt	i	i	i	i	?	i
CCOC(=O)C1=C(c2ccccc2)Nc2ncnn2C1c1ccc(C(=O)O)cc1 (stereo not given)	nt	nt	i	i	nt	nt	nt	nt	nt	nt
O=C(NC(=S)NCc1ccc(F)cc1)c1ccccc1	i	i	nt	48.4	0.0265	0.053	0.0391	0.0214	0.0292	0.0227
Cc1cc(Cl)ccc1OCC(=O)N(Cc1ccco1)C1CCS(=O)(=O)C1 (stereo not given)	nt	nt	i	i	nt	nt	nt	nt	nt	nt
Cc1cccc2nc(CSc3nc4cc([N+](=O)[O-])ccc4s3)cn12	i	i	i	i	nt	nt	nt	nt	nt	nt
CCCN(CC1CC1)C(=S)NC(=O)c1ccc(S(=O)(=O)N2CCOCC2)cc1	i	i	i	5.6	i	0.019	i	0.017	0.024	0.018
SMILES	ROMK primary	PKD1 inh	Rad51 HR inh	Cl transport mod	KCC2 sec1	KCC2 bumet counter	KCC2 secondary2	HEK293 Tl flux	KCC2 retest ouab	HEK293 Tl flux2
Cc1ccccc1CSCCNS(C)(=O)=O	i	i	i	nt	i	i	i	i	i	i
COC(=O)c1ccc(CSc2nc3ccc(C)cc3[nH]2)o1	i	i	nt	i	nt	nt	nt	nt	nt	nt
Cn1cccc1/C=N/NC(=O)c1cccnc1	i	i	i	2.98	i	i	i	i	i	i
Cc1ccc(NC(=S)NNc2ccc([N+](=O)[O-])cc2S(=O)(=O)Nc2ccccc2C(=O)O)cc1C	i	i	i	-6.1	i	i	0.025	?	0.012	?
O=C(/C=C/c1ccccc1)NCCSCc1ccccc1Cl	nt	i	i	-3.78	i	i	i	i	0.0174	i
Cc1ccc(Cn2c(=N)c(C(=O)NCc3ccco3)cc3c(=O)n4ccccc4nc32)cc1	nt	i	nt	5.69	i	?	?	0.00548	i	i
N#CCc1c(C#N)c(N)nc(Nc2ccccc2)c1C#N	nt	nt	i	i	nt	nt	nt	nt	nt	nt
O=C(NC(=S)N1CCN(C(c2ccccc2)c2ccccc2)CC1)c1ccc(S(=O)(=O)N2CCOCC2)cc1	i	i	i	8.7	i	0.024	i	0.013	?	?
CC1OC(OC2C(OC3C(O[C@H]4CC[C@]5(C)C6C=C[C@]78OC[C@@]9(CC[C@@H](C)[C@H](C)C97)[C@H](O)C[C@@]8(C)[C@]6(C)CC[C@H]5C4(C)C)OC(C)C(O)C3O)OC(CO)C(O)C2O)C(O)C(O)C1O (stereo not given in full)	nt	nt	nt	27.5	?	0.0251	i	0.0426	?	i
CCCCC(CC)CNC(=O)CC1Nc2c3ccccc3nc(=S)n2C1=O (stereo not given)	i	i	nt	i	nt	nt	nt	nt	nt	nt
CCOC(=O)Cc1csc(NC(=S)NC(=O)c2cc(OC)c(OC)c(OC)c2)n1	nt	nt	i	6.9	i	0.016	i	0.0098	i	i
O=c1oc2cc(OCc3ccc(F)cc3F)ccc2cc1-c1ccc2ccccc2n1	nt	i	i	i	nt	nt	nt	nt	nt	nt
Cc1cccc(-c2nnc(-c3ccc(N)cc3)o2)c1	nt	i	i	i	nt	nt	nt	nt	nt	nt
O=C(NCc1ccco1)C1CCCN1C(=O)Nc1ccccc1Cl (stereo not given)	i	i	i	i	nt	nt	nt	nt	nt	nt
O=S(=O)(c1cccc2cccnc12)N1CCN(Cc2ccccc2)CC1	i	i	i	-3.06	i	i	0.0248	i	0.0172	i
O=C(Nc1ccccn1)c1ccc(COc2ccccc2Cl)o1	i	i	i	-3.96	i	i	0.0242	i	0.0152	i
N#CCSc1ncnc2sc3c(c12)CCC3	nt	i	i	i	nt	nt	nt	nt	nt	nt
Cc1cccc2cc3c(nc12)SC(=NCC1CCCO1)N(Cc1ccco1)C3 (stereo not given)	nt	i	i	i	nt	nt	nt	nt	nt	nt
O=C(NCc1ccccn1)C(=O)Nc1nc(-c2ccccc2)cs1	nt	nt	nt	i	nt	nt	nt	nt	nt	nt
O=C(CCCC(=O)N1CCN(c2ccccc2F)CC1)N1CCN(c2ccccc2F)CC1	i	i	i	nt	nt	nt	nt	nt	nt	nt
Cc1ccc(C(=O)OCC(=O)Nc2cccc(S(=O)(=O)NC3=NCCCCC3)c2)c(C)c1	i	i	i	i	nt	nt	nt	nt	nt	nt
CC(C1CC2CCC1C2)n1c(-c2ccco2)n[nH]c1=S (stereo not given)	i	i	i	21	0.017	0.07	?	0.028	0.056	0.016
